From the M2OR odorant receptor database

What follows are molecules tested against T1, UniProt Q9WVD7. Details: stereoisomer not certain.
T1 sequence (whole entry): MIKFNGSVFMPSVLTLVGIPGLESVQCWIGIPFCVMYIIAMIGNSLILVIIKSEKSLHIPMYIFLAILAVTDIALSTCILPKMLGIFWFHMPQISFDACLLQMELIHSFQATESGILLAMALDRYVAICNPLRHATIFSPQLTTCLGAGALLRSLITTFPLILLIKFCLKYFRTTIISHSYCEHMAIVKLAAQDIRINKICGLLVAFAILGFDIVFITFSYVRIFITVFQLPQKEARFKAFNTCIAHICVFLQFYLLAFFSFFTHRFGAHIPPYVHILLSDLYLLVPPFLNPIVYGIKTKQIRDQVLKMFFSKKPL
Summary of the method: (§1)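 Assay methods differ from source to source, frequently being transient luciferase assays in mammalian cell lines. For each receptor–molecule pair, the label responsive (active) applies when the original authors judged the measured signal statistically different from baseline, and non-responsive (inactive) applies otherwise.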

Compound	odorant receptor agonist call
CCCCCCC(=O)[O-].[H+]	active
O=C([O-])CCCCC(=O)[O-].[H+].[H+]	inactive
O=C(O)CCCCBr	inactive
CCCCCCCC(=O)[O-].[H+]	active
O=C(O)CCCCCC(=O)O	inactive
O=C(O)CCCBr	inactive
CCCCCO	inactive

Each molecule was assayed against UniProt Q9WVD9. Details: stereoisomer not certain.
Summary of the method: as §1

Chain of UniProt Q9WVD9 (Q9WVD9 as listed by the source): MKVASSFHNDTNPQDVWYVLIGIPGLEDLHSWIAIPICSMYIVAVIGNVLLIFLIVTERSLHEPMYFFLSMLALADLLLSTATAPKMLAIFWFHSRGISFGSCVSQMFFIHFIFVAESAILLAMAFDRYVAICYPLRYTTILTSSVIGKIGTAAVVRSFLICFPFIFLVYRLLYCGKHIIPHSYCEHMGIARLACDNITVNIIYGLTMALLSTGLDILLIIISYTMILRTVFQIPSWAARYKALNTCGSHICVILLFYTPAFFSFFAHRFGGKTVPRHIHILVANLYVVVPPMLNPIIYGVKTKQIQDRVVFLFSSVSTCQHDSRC

Compound	odorant receptor agonist call
C=C(C)C1CCC(C)C(=O)C1 (stereo not given)	inactive
CCCCCOC(=O)CCCCC	inactive
CCCCCCC(C)=O	inactive
CCCCCCCCCS	inactive
CCCCCCC(=O)[O-].[H+]	active
CCCC(=O)C(C)=O	inactive
CCCCOC(=O)C(C)OC(=O)CCC (stereo not given)	inactive
CCCCC(=O)CC	inactive
CCCCCCCC(C)=O	inactive
O=c1ccc2ccccc2o1	inactive
CCCCCCCC(=O)[O-].[H+]	inactive
CCCCCC1=C(C)CCC1=O	inactive
CCCC(C)=O	inactive
CCCCOC=O	inactive
CC(=O)OCc1ccccc1	inactive
CC(=O)Oc1ccccc1	inactive
CCCCCCOC(C)=O	inactive
CC(C)=CCCC(C)CCO (stereo not given)	inactive
CC12CCC(CC1=O)C2(C)C (stereo not given)	inactive
CCC(C(=O)O)c1ccccc1 (stereo not given)	inactive
CCC(=O)O	inactive
CCCCCO	inactive
O=C1CCOc2ccccc21	inactive
